WT yeast gro inh: growth inhibition of WT yeast, mitochondrial fusion screen; 190,000 compounds, 2.1% hits; inhibition, % at 10 µM; AID 1362; mitochondrial fusion phenotypic screen, WT strain; in the data active means inhibition above about 58%; tested in S. cerevisiae
MPTP block: permeability transition pore inhibition | inhibition, % at 10 µM | 360,000 compounds, 1.4% hits | isolated mouse mitochondria, Ca2+ swelling absorbance, 30 min | AID 602449;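 active means inhibition of 50% or more, scaled per plate between neutral and stimulator controls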;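 further: 0% = DMSO wells given calcium and 100% = 1 mM EGTA wells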
EBV gp42 inh: blocks Epstein-Barr virus glycoprotein 42 binding; Fluorescence polarization binding assay, mP read-out; Q1HVG2; inhibition, % (tested at 21.74 µM); 220,000 compounds, 0.42% hits; in the data active means inhibition above about 50%
Target sequence (Q1HVG2 whole entry, looked up): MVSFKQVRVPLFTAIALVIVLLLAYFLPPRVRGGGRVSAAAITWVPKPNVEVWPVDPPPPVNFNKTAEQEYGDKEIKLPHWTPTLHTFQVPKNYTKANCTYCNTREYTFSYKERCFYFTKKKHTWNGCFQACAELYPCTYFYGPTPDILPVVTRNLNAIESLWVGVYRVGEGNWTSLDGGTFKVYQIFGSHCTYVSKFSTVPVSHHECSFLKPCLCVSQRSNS
TbMetRS inhib: Trypanosoma brucei MetRS inhibition | 360,000 compounds, 0.4% hits | inhibition, % at 11.9 µM | purified T. brucei MetRS, ATP depletion, Kinase-Glo luminescence | AID 624268;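 active means inhibition above a per-plate cutoff of the control wells' mean inhibition plus 3 SD, cut at about 5.5% in these data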;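 further: 0% = DMSO wells median and 100% = median of wells with control inhibitor compound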
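Measured by: Kinase-Glo luciferase luminescence reporting remaining unconsumed ATP. Material: purified T. brucei MetRS enzyme. Doses: 11.9 µM compound single dose, 0.9% DMSO. Medium: HEPES buffer containing pyrophosphatase, BSA, spermine, DTT. Times: 15 min preincubation, 2 h reaction, all 25 °C. Reagent: methionine, ATP and bulk E. coli tRNA.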
GRIN3A LBD mod: modulators (binders) of human NR3A ligand-binding domain. NR3A LBD differential scanning fluorimetry, Tm shift; 0% = protein alone, 100% = glycine-bound protein. Tm shift relative to glycine control, % at 25 µM. 340,000 compounds, 2.5% hits;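 active means melting temperature shift of at least 10% of the positive control shift, at one fixed dose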
CHOP inhibitor: CHOP inhibition in unfolded protein response; CHO-K1 CHOP-promoter luciferase, tunicamycin-induced, 15-18 h; inhibition, % at 10 µM; 220,000 compounds, 3.8% hits; AID 2732;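 active means compounds that reduced the stress-induced luciferase reporter signal by more than about 70% of percent inhibition, limit read from the data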;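 further: 0% = tunicamycin plus vehicle and 100% = wells without tunicamycin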
MPTP counter: membrane potential counter-screen of mitochondrial pore inhibitors. shares compounds with MPTP block. isolated mitochondria, Rhodamine 123 fluorescence. inhibition, % at 10 µM. 5,000 compounds, 78% hits. AID 624504; in the data active means inhibition above about 22%;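 further: 0% = DMSO vehicle and 100% = positive control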
MPTP abs DR: dose response confirmation of mitochondrial permeability transition pore inhibitors; shares compounds with MPTP block; IC50, µM; 780 compounds, 58% hits; isolated mitochondria swelling, absorbance; AID 651561; in the data active means IC50 below about 20 µM
MPTP counter DR: MPTP inhibitor counter-screen activity, dose response. shares compounds with MPTP block. isolated mitochondria counterscreen, fluorescence read-out. IC50, µM. 780 compounds, 49% hits. AID 651564; in the data active means IC50 below about 80 µM
* marks the source's active call; other numbers are inactive results; i = inactive; . = no result shown. Hits are enriched below; roughly 6.4% of the tested compounds scored in any of these assays.

SMILES | WT yeast gro inh | MPTP block | EBV gp42 inh | TbMetRS inhib | GRIN3A LBD mod | CHOP inhibitor | MPTP counter | others
CSC1=NC(C)(C)C=C(/C=C/c2ccc(Cl)cc2)N1 | 21.4 | 2.9 | -7.7 | -0.3 | -4.2 | -21.7 | .
Cc1ccc(-c2cc(C(=O)O)c3cc(Br)ccc3n2)o1 | -4.7 | -2.9 | -18.7 | 0.5 | 1.2 | 16.5 | .
C/C(=N\NC(=O)CNc1cccc(C(F)(F)F)c1)c1cccc(Br)c1 | 16.9 | 2.6 | -13.8 | 1.0 | 8.3 | 68.1 | .
c1ccc(CN2CCN(CCOCCOc3cccc4ccccc34)CC2)cc1 | 32.8 | 81.7* | 0.4 | 0.0 | 0.0 | 25.0 | -0.2 | MPTP abs DR=i;MPTP counter DR=74*
CCCn1ccc(O)c(Cc2ccc(Cl)cc2)c1=O | -4.2 | -0.9 | 2.8 | 0.9 | -1.1 | 6.9 | .
Cc1cc(F)ccc1-c1cc(C(=O)NCc2cc(C(F)(F)F)cc(C(F)(F)F)c2)[nH]n1 | . | 84.4* | . | 0.1 | . | . | 104.0*
CCOC(=O)c1ccc(NC(=S)Nc2ccc(C)cc2)cc1 | 1.8 | 8.7 | 5.2 | -0.8 | -12.8 | 38.4 | .
COc1cccc(C=C2SC(=S)NC2=O)c1 | . | 55.6* | . | 0.3 | -14.0 | . | 79.2*
COc1ccc(-c2cn(Cc3ccc(C(=O)NCc4ccc(C)cc4)cc3)c(C(C)N)n2)cc1 (stereo not drawn) | . | 74.8* | . | 0.1 | -5.6 | . | -19.6 | MPTP abs DR=10.2*;MPTP counter DR=>80
COc1ccc(C(=O)/C(C#N)=N/Nc2cccc([N+](=O)[O-])c2)cc1 | 22.4 | 94.5* | 4.3 | 0.1 | 10.1* | 15.5 | 80.7*
COC(=O)c1sc2cc(=O)n(-c3cccc(C(F)(F)F)c3)nc2c1O | -1.2 | -0.8 | -7.5 | 0.5 | -1.5 | -1.1 | .
O=C(CCCN1C(=O)/C(=C\c2cccs2)SC1=S)Nc1cc([N+](=O)[O-])ccc1O | . | 73.6* | . | -0.2 | 23.4* | . | 63.5*
CCOC(=O)c1cc2c(C)n(-c3ccc(C)cc3)c(C)c2ccc1=O | 7.5 | 82.2* | -2.4 | -0.9 | -0.7 | -137.5 | 34.7*
CN(C)C(CNC(=O)c1cc(S(=O)(=O)N(C)Cc2ccccc2)ccc1Cl)c1ccco1 (stereo not drawn) | . | 67.6* | . | -0.3 | 1.0 | . | 70.1*
O=C(Nc1cccc(S(=O)(=O)NC2=NCCCCC2)c1)C1COc2ccccc2O1 (stereo not drawn) | -3.7 | 1.6 | -1.6 | 0.8 | -1.2 | 17.6 | .
COc1ccccc1-c1noc(-c2cccs2)n1 | 13.0 | -1.2 | -8.6 | -0.3 | 0.0 | -9.4 | .
Cc1cccc(-c2cc(C(=O)Nc3ccncc3)c3ccccc3n2)c1 | . | 2.2 | . | -0.3 | -20.8 | . | .
Cc1ccc(N2C(=O)C3ON(c4ccccc4)C(c4ccncc4)C3C2=O)cc1 (stereo not drawn) | -12.8 | 23.4 | 4.7 | 0.2 | -0.3 | 8.4 | .
COc1ccc(/C(C)=N/OCC(=O)N=Nc2c(O)[nH]c3ccc(Br)cc23)cc1 | 1.9 | 57.3* | -14.6 | -0.2 | 5.9 | -13.2 | 0.3 | MPTP abs DR=i;MPTP counter DR=10*
CCCCOC(=O)c1ccc(NC(=O)C(=O)NCc2ccco2)cc1 | 4.3 | 0.1 | -3.8 | -1.1 | -7.3 | 7.2 | .
COc1ccc(NC(=S)Nc2ccc(C)c(Cl)c2)cc1OC | 24.9 | 52.5* | -16.4 | 0.3 | 12.6* | 12.6 | 100.0*
CSc1c(CC(=O)Nc2ccc(F)cc2)n(Cc2ccccc2)c2ccccc12 | 12.6 | 81.3* | -6.8 | -0.2 | -2.0 | 37.4 | 66.9*
OCCN1CCN(CC/C=C2/c3ccccc3Sc3ccc(Cl)cc32)CC1 | . | 94.2* | . | -0.3 | -3.6 | . | -21.1
COc1cc(C2C3=C(CCCC3=O)Nc3c2c(C)nn3-c2cccc(C)c2)cc(OC)c1O (stereo not drawn) | . | 1.3 | -1.9 | -0.8 | -2.9 | 18.2 | .
Cc1cccc(Nc2nc(N)nc(-c3oc4ccccc4c3C)n2)c1 | . | 2.0 | -15.3 | 0.0 | 3.9 | 12.0 | .
SMILES | WT yeast gro inh | MPTP block | EBV gp42 inh | TbMetRS inhib | GRIN3A LBD mod | CHOP inhibitor | MPTP counter | others
Fc1cccc(Cl)c1-c1nnc2ccc3ccccc3n12 | -1.8 | 51.1* | 2.2 | -0.4 | 0.9 | 12.4 | 31.1*
CN(C(=O)CN1C(=O)NC2(CCCc3ccccc32)C1=O)C1CCCCC1 (stereo not drawn) | . | -3.2 | . | -0.1 | -1.7 | . | .
CCOC(=O)c1[nH]c(C)c(C(=O)OCCN2C(=O)c3ccccc3C2=O)c1C | -2.9 | 4.1 | -3.0 | 0.3 | 2.3 | 61.7 | .
CO/N=C/c1ccc(N2CCN(C(=O)c3ccc(Cl)cc3Cl)CC2)c([N+](=O)[O-])c1 | 7.6 | 77.5* | 6.1 | 0.5 | -7.7 | 55.2 | 59.9*
COc1cc(NC(=O)Cn2nc(-c3ccc(F)cc3)ccc2=O)ccc1-n1cnnn1 | 4.1 | 0.0 | 5.4 | -0.4 | -0.7 | 0.9 | .
O=C(c1ccccc1)C1CCN(C(=O)Nc2ccccc2)CC1 | . | 1.0 | -5.3 | -0.2 | 1.1 | 9.0 | .
Cc1nc(NCCc2ccccc2)c2oc3ccccc3c2n1 | 39.5 | 97.3* | 6.0 | 0.0 | -0.6 | 75.9* | 75.4*
Nc1ccccc1Nc1cc(-c2ccccc2)nn1-c1ccccc1 | 23.1 | -0.1 | -5.7 | 0.9 | -9.0 | 34.6 | .
Cc1cc(NC(=O)C2CCCC2)n(-c2nc3ccccc3[nH]2)n1 | -9.1 | -2.1 | 1.9 | -1.5 | -5.6 | 21.0 | .
c1ccc(-c2nnc(SCc3ccncc3)o2)cc1 | . | 0.7 | . | -0.4 | . | . | .
Cc1cc(C)c(O)c(-c2cc(C(=O)Nc3ccc(S(=O)(=O)N4CCOCC4)cc3)[nH]n2)c1 | -20.3 | 92.8* | -0.2 | 4.5 | 22.8* | 85.2* | 64.3*
NCC/C=C1/c2ccccc2CSc2ccccc21 | -13.7 | 87.5* | -12.8 | -0.5 | 1.4 | 15.8 | -9.4 | MPTP abs DR=6.79*;MPTP counter DR=>80
COc1cccc(OC)c1C(=O)Nc1c(C(=O)N2CCN(C)CC2)oc2ccccc12 | . | -1.7 | . | 0.4 | -0.5 | . | .
C=CCc1cccc(/C=N/NC(=O)C(C)Nc2cccc(C)c2)c1O (stereo not drawn) | -13.1 | 73.0* | -17.1 | 1.6 | -12.8 | 91.1* | 61.2*
Cc1cc(N2CCCCC2)nc(NCc2ccccc2)n1 | 20.0 | 55.3* | -0.7 | 2.4 | -0.1 | 25.3 | 88.5*
Cc1onc(-c2c(Cl)cccc2Cl)c1C(=O)NNc1ccccc1 | . | 1.6 | -17.1 | 0.4 | 1.5 | 7.2 | .
COCCNc1nc2c(c(=O)n(C)c(=O)n2C)n1Cc1cccc(C(F)(F)F)c1 | -18.6 | 82.3* | -6.7 | -1.1 | -1.7 | 54.3 | 70.6*
O=C(COC(=O)COc1ccccc1)Nc1ncc([N+](=O)[O-])s1 | . | -2.0 | . | -0.3 | 1.2 | . | .
Cc1cccc(OCCCCc2c(C)n[nH]c2C)c1C | -5.1 | 53.8* | 2.2 | -0.3 | 1.7 | 94.6* | 82.5*
COc1ccc(N(CC(=O)NCCc2ccccc2)C(=O)CCC(=O)Nc2ccccn2)cc1 | . | 0.1 | . | -0.6 | 0.9 | . | .
COc1ccc(NC(=O)NC23CC4(C)CC(C)(CC(C)(C4)C2)C3)cc1OC | 24.7 | 76.5* | -20.1 | -0.6 | -0.3 | 63.7 | 50.8*
